Tests used:
[1] = test system: NCI-H460; test: Anticancer activity against human H460 cells; assay type: functional, cell-based
Summary of the method: (§1)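 H460 and the paclitaxel-resistant, P-gp-overexpressing H460taxR line were grown in RPMI 1640 with 10% heat-inactivated FCS, penicillin and streptomycin, at 37 C in 5% CO2. Cells were seeded in 96-well plates, dosed next day from DMSO stocks (DMSO <1%, matched DMSO control), and stained with sulforhodamine B at 72 h. IC50 came from four-parameter logistic fits; at least three experiments.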

[2] = test system: NCI-H460; test: Anticancer activity against paclitaxel resistant variant human H460 cells; assay type: functional, cell-based; summary of the method: as §1
[3] = Anticancer activity against human NHFB cells; assay type: ADME, cell-based
Summary of the method: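 Normal human fibroblasts (NHFB) were kept in DMEM with 10% heat-inactivated FCS, penicillin and streptomycin, at 37 C in 5% CO2. They were seeded in 96-well plates and treated next day, with DMSO below 1% and a matched DMSO control. Sulforhodamine B readout was at 72 h, with viability taken relative to control. IC50 came from four-parameter logistic fits; unreached values were recorded as >100 µM because of the solubility/DMSO limit.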

SMILES | IC50 [1] | IC50 [2] | IC50 [3]
CN(C)c1ccc(/C=C2/SC(=Nc3ccccc3Cl)NC2=O)cc1 | 730 nM | 880 nM | > 100 µM
Cc1ccc(N=C2NC(=O)/C(=C\c3ccc(N(C)C)cc3)S2)cc1 | 940 nM | 820 nM | > 100 µM
CN(C)c1ccc(/C=C2/SC(=Nc3ccc(O)cc3)NC2=O)cc1 | 1320 nM | 1080 nM | > 100 µM
COc1ccc(N=C2NC(=O)/C(=C\c3ccc(N(C)C)cc3)S2)cc1 | 2520 nM | 1600 nM | > 100 µM
O=C1N/C(=N\c2ccc(Cl)cc2)S/C1=C/c1ccccc1O | 1850 nM | 1180 nM | > 100 µM
Cc1ccccc1/N=C1\NC(=O)/C(=C\c2ccc(N(C)C)cc2)S1 | 650 nM | 540 nM | > 100 µM
CC(=O)Nc1ccc(/C=C2/S/C(=N/c3cccc(Cl)c3)NC2=O)cc1 | 1190 nM | 1250 nM | > 100 µM
CN(C)c1ccc(/C=C2/S/C(=N/c3ccc(Cl)cc3)NC2=O)cc1 | 2890 nM | 2930 nM | > 100 µM
CN(C)c1ccc(/C=C2/SC(=Nc3ccccc3)NC2=O)cc1 | 500 nM | 210 nM | > 100 µM
COc1ccc(/C=C2/S/C(=N/c3ccccc3C)NC2=O)cc1 | 1780 nM | 1700 nM | 195 µM

Reference: ChEMBL document CHEMBL1142338, “Design, synthesis, cytoselective toxicity, structure-activity relationships, and pharmacophore of thiazolidinone derivatives targeting drug-resistant lung cancer cells” (J Med Chem, 2008)
